# The source made the active and inactive calls. The rule behind the calls is not given here.
# Legend:
# [1] = Cytotoxicity against human OR6 cells after 120 hrs; format: cell-based; settings: or6, 120 h
# Outline: (§1)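 For viability, OR6 cells are plated in triplicate and grown 24 h: 4.5–5 × 10^4 cells (72 h assay) or 1–1.5 × 10^4 cells (120 h assay). Nutrients are then applied for 72 or 120 h. Viable cells are counted by trypan blue exclusion and expressed as % of the untreated cell number.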
# Hepatitis C virus [2] = experiment: Antiviral activity against HCV assessed as inhibition of HCV RNA replication in OR6 cells after 72 hrs by luciferase reporter assay; format: functional, organism-based, Hepacivirus hominis; settings: OR6, 72 h
# Outline: (§2)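 OR6 cells (HuH-7 carrying genome-length HCV-O genotype 1b RNA with a Renilla luciferase-NeoR fusion) are seeded in triplicate, 1.0–1.5 × 10^4 per well, and grown 24 h. Nutrients are then added for 72 h, or 24 h in the time course. Renilla luciferase is read from cell lysates and expressed as % of untreated cells. Liposoluble nutrients are carried in DMSO or ethanol at 0.1% final. EC50 is obtained by sigmoid regression.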
# [3] = Cytotoxicity against human OR6 cells after 120 hrs by cell viability assay; format: cell-based; settings: or6, 120 h; outline: as §1
# Hepatitis C virus [4] = experiment: Antiviral activity against HCV assessed as suppression of HCV RNA replication in ORN/3-5B/KE/poly cells after 72 hrs by luciferase reporter assay; format: functional, organism-based; settings: Hepacivirus hominis
# Outline: (§3)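 Polyclonal HuH-7 lines carrying either genome-length (ORN/C-5B/KE/poly) or subgenomic (ORN/3-5B/KE/poly) HCV-O genotype 1b RNA with a Renilla luciferase reporter are kept in DMEM with 10% FBS and G418 300 μg/ml. They are treated as in the OR6 assay for 72 h. Renilla luciferase is then measured and expressed as % of untreated cells.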
# Hepatitis C virus [5] = experiment: Antiviral activity against HCV assessed as suppression of HCV RNA replication in ORN/C-5B/KE/poly cells after 72 hrs by luciferase reporter assay; format: functional; settings: Hepacivirus hominis; outline: as §3
# Hepatitis C virus [6] = experiment: Antiviral activity against HCV assessed as inhibition of HCV RNA replication in OR6 cells after 24 hrs by luciferase reporter assay; format: functional, organism-based; settings: Hepacivirus hominis; outline: as §2
# [7] = Cytotoxicity against human OR6 cells after 72 hrs; format: cell-based; settings: or6, 72 h; outline: as §1
# Hepatitis C virus [8] = experiment: Enhancement of HCV RNA replication in OR6 cells after 72 hrs by luciferase reporter assay; format: functional, organism-based; settings: Hepacivirus hominis; outline: as §2
# Hepatitis C virus [9] = experiment: Enhancement of HCV RNA replication in ORN/3-5B/KE/poly cells after 72 hrs by luciferase reporter assay; format: functional, organism-based; settings: Hepacivirus hominis; outline: as §3
# Hepatitis C virus [10] = experiment: Enhancement of HCV RNA replication in ORN/C-5B/KE/poly cells after 72 hrs by luciferase reporter assay; format: functional, organism-based; settings: Hepacivirus hominis; outline: as §3
# Hepatitis C virus [11] = experiment: Antiviral activity against HCV assessed as inhibition of HCV RNA replication in OR6 cells at 50 uM after 120 hrs by luciferase reporter assay; format: functional, Hepacivirus hominis; settings: OR6, 120 h
# Outline: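 The time course uses OR6 cells (HuH-7, genome-length HCV genotype 1b RL reporter), 0.5 × 10^4 cells per well in triplicate, grown 24 h before exposure. Treatment runs 120 h at the stated 50 μM. Renilla luciferase activity in lysates is given as % of untreated control.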
Compound,Activity [1],EC50 (Hepatitis C virus [2]),Activity [3],Activity (Hepatitis C virus [4]),Activity (Hepatitis C virus [5]),Activity [7],Activity (Hepatitis C virus [8]),also measured
C=C1CC[C@H](O)C/C1=C/C=C1\CCC[C@]2(C)[C@@H]([C@H](C)/C=C/[C@H](C)C(C)C)CC[C@@H]12 [ERGOCALCIFEROL],Non-toxic,3.8 µM,Non-toxic,Active,Active,Non-toxic,,Activity (Hepatitis C virus [6]): Active
O=[Se](=O)(O)O,,,,,,,Active,
CCCCC/C=C\C/C=C\C/C=C\C/C=C\CCCC(=O)O [ARACHIDONIC ACID],,22.1 µM,,,,,,
VITAMIN E,,,,,Active,,Active,Activity (Hepatitis C virus [9]): inactive; Activity (Hepatitis C virus [10]): Active
CC/C=C\C/C=C\C/C=C\C/C=C\C/C=C\CCCC(=O)O [ICOSAPENT],,36.2 µM,,,,,,
CC1=C(/C=C/C(C)=C/C=C/C(C)=C/C=C/C=C(C)/C=C/C=C(C)/C=C/C2=C(C)CCCC2(C)C)C(C)(C)CCC1 [BETA CAROTENE],Non-toxic,6.3 µM,Non-toxic,Active,Active,Non-toxic,,Activity (Hepatitis C virus [6]): Active
CC1=C(/C=C/C(C)=C/C=C/C(C)=C/CO)C(C)(C)CCC1,,,,,,,Active,
CCCCC/C=C\C/C=C\CCCCCCCC(=O)O [LINOLEIC ACID],Non-toxic,20.2 µM,Non-toxic,Active,Active,Non-toxic,,inhibition at 50 µM (Hepatitis C virus [11]): 90%
CC/C=C\C/C=C\C/C=C\C/C=C\C/C=C\C/C=C\CCC(=O)O [DOCONEXENT],,37 µM,,,,,,
O=C1O[C@H]([C@@H](O)CO)C(O)=C1O,,,,,,,Active,
